Measured values from paper PMC4724694 (Acta Pharmaceutica Sinica. B, 2016).
Like-named read-outs stand apart in the source and are kept apart here.

Key:
5-LOX [1] = target: T1, 5-LOX (Homo sapiens, UniProt P09917); assay: Inhibition of 5-LOX product synthesis; type: cell-based
T1 sequence (P09917 1-674): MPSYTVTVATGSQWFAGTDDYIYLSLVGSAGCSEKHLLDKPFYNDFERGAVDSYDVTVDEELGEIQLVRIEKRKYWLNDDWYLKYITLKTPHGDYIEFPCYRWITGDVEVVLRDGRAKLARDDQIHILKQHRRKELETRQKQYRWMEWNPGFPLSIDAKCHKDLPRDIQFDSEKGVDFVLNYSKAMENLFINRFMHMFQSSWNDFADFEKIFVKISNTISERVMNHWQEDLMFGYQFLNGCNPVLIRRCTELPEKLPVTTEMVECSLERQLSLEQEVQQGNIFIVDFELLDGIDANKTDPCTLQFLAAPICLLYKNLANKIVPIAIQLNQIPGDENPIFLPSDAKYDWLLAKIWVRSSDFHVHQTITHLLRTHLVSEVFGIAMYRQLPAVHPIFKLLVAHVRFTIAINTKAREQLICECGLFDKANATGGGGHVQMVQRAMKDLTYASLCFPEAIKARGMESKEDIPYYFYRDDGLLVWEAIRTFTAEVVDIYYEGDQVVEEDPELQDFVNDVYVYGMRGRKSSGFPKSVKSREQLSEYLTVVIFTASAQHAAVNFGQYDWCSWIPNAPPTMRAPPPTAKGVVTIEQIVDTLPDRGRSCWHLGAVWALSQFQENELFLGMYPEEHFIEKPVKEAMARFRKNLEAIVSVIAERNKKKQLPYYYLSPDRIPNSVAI

BV2 cells [2] = assay: LPS-induced nitric oxide; type: cell-based, mouse; details: LPS 200 ng/mL, 4e at 10, 50 or 100 μmol/L, 24 h
Procedure, shortened: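 Mouse BV2 microglia grown in DMEM with 10% FBS and penicillin-streptomycin (100 μg/mL) at 37 °C, 5% CO2. Cells trypsinized and seeded at 2×10^4 cells/well; 24 h later, test compound added with or without LPS (200 ng/mL). Supernatants collected after 24 h exposure, mixed with equal volume of Griess reagent, and nitrite read at 570 nm.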

5-LOX [3] = target: T2, 5-LOX (Rattus norvegicus, UniProt P12527); assay: Inhibition of 5-LOX product synthesis; type: cell-based; details: for IC50: rat peritoneal polymorphonuclear leukocytes
T2 sequence (P12527 1-673): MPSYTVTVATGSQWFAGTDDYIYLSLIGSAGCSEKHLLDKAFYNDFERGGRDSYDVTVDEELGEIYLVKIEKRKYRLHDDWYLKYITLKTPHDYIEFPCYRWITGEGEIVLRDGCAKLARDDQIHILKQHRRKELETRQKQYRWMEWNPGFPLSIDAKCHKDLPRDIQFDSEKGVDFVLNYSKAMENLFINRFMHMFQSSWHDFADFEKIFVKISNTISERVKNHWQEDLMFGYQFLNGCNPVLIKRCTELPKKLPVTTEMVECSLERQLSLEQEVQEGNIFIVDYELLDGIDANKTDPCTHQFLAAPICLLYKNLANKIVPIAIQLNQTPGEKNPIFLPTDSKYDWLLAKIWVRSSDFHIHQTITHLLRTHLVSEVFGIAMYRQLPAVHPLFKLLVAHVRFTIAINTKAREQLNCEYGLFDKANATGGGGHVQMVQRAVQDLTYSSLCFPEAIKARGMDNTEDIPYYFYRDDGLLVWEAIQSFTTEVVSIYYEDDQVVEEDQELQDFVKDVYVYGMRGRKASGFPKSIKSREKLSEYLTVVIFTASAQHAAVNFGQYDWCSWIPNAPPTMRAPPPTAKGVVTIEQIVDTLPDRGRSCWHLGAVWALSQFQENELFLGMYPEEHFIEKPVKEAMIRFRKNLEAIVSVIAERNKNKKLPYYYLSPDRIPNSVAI

BV2 cells [4] = assay: BV2 cell viability, MTT assay; type: cell-based, mouse; details: tested concentrations 10, 50, 100 μmol/L, with or without LPS
mouse MCAO model = details: in vivo, ip, 50 mg/kg
5-LOX [5] = target: T1, 5-LOX; assay: Cell-free 5-LOX enzymatic assay; type: biochemical
HT22 cells = assay: Glutamate-induced oxidative toxicity in HT22 neuronal cells, MTT assay; type: cell-based, mouse; details: glutamate 5 mmol/L, 24 h, 4e at 1–100 μmol/L

CC(C)(C)c1cc(NC(=O)c2cc(-c3ccc4c(c3)OCO4)n(-c3ccc(S(N)(=O)=O)cc3)n2)cc(C(C)(C)C)c1O [4e, N-(3,5-di-tert-butyl-4-hydroxyphenyl)-5-(benzo [1, 3]dioxol-5-yl)-1-(4-amino-sulfonylphenyl)-1H-pyrazole-3-carboxamide] was tested, and the IC50 (5-LOX [1]) was 1080 nM, the “LPS-induced generation of NO” value (BV2 cells [2]) was “remarkably attenuated” and the IC50 (5-LOX [3]; IC50 PMNL) was 690 nM. For the same compound, the inhibition at 5 µM (5-LOX [3]; PMNL, read-out: Inhibition at 5 μmol/L (%)) was 90.1%, the “Cell viability of BV2 cells (MTT)” value (BV2 cells [4]) was “did not reduce the viabilities of BV2 cells” and the “Cortical, striatal and hemispheric infarct volumes” value (mouse MCAO model) was “significantly decreased cortical, striatal and hemispheric infarct volumes”. For the same compound, the IC50 (5-LOX [5]) was 133 ± 14 nM and the “Glutamate-induced HT22 cell death (MTT)” value (HT22 cells) was “remarkably reduced glutamate-induced HT22 cell death”.

With CC(C)(C)c1cc(NC(=O)c2cc(-c3ccc(C(F)(F)F)cc3)n(-c3ccc(S(C)(=O)=O)cc3)n2)cc(C(C)(C)C)c1O [5i, N-(3,5-di-tert-butyl-4-hydroxyphenyl)-1-(4-methylsulfonylphenyl)-5-p-tri-fluoromethylphenyl-1H-pyrazole-3-carboxamide] the IC50 (5-LOX [1]; read-out: IC50 HWB, human whole blood) was 1130 nM, the “Inhibition at 5 μmol/L (%)” value (5-LOX [3]; rat PMNLs, 5 μmol/L, mean of three determinations) was 69.6% and the IC50 (5-LOX [3]; read-out: IC50 PMNL) was 800 nM. The IC50 (5-LOX [5]; read-out: IC50 Enzymatic assay, cell-free, human 5-LOX, triplicate) was 127 ± 29 nM.
